Assay results as given in the EternaBench riboswitch data.

System: MS2 coat protein
Test: apparent Kd, MS2 coat protein; higher = weaker binding; RNA-MaP array; FMN 200 µM where present
Method in brief: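 The apparent Kd comes from binding curves fitted cluster by cluster, filtered, and summarised as a median. Those curves followed SNAP-549-labelled MS2 coat protein from 0.7 or 1.5 nM, doubling to 3 µM, on Illumina sequencing-chip clusters where stalled E. coli RNA polymerase had transcribed the designs, without and then with constant ligand. The buffer was 100 mM Tris-HCl pH 7.5, 80 mM KCl, 4 mM MgCl2, BSA, DTT, yeast tRNA and Tween-20, and green signal was normalised to red-channel RNA signal and control-cluster median Fmax.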

[1] = designed as: ON switch for flavin mononucleotide, no ligand
[2] = ligand present: flavin mononucleotide, designed as: ON switch for flavin mononucleotide
[3] = designed as: OFF switch for flavin mononucleotide, no ligand
[4] = ligand present: flavin mononucleotide, designed as: OFF switch for flavin mononucleotide

AAUCGGGAGCAGAAGGCAUGUAAUAAAACAUGAGGAUCACCCAUGUAGUUAAGGCGAAAGCCGCAUGAGGAUAUGCUCCCGUAA
apparent Kd [1]: 5.39 nM | apparent Kd [2]: 4.99 nM

GUAGCAAUCGGAGGAUAUUCAUACCGGAAACGGACAUGAGGAUCACCCAUGUCGCGAAAGCGUUGGGAGAAGGCCGAUUGCUAC
apparent Kd [1]: 220 nM | apparent Kd [2]: 21.3 nM

AUGGAUACCACAGGAUAUAGCUAGCAUAGCUAGCUAGAAGGGUGGUCCAUCCUAUGUAAAUACAUGAGGAUCACCCAUGUGUCC
apparent Kd [1]: 403 nM | apparent Kd [2]: 207 nM

GGAUGACAAAGUCAUCCUAUUCGAACAUGAGGAUCACCCAUGUAGGAUAUGCUUCUCAAAGAGAAGCAGAAGGACAUGUGCCUU
apparent Kd [3]: 32 nM | apparent Kd [4]: 182 nM

GUGCUGGAGCUUUGCUUUAGUCGUACAUGAGGAUCACCCAUGUAGGAUAUGGUAGGCUUUGCUUACUAGAAGGAUAGAGUGGUC
apparent Kd [3]: 40.3 nM | apparent Kd [4]: 26.8 nM

GAAAAGGUAGGAUAUACGAAAACAAAGGGUAGAAACAAAACACAUGAGGAUCACCCAUGUAGAAGGACCAAAAG
apparent Kd [3]: 36.4 nM | apparent Kd [4]: 233 nM

AUGCUUUAUGUAGGAUAUGCAUACGGUACGUAUGCAGAAGGACAUGAGGAUCACCCAUGUAAAUUAUUAUUACAUAUCAUACAU
apparent Kd [4]: 44 nM

GCCAUCGCAUGAGGAUAUGCUCCCGUUUCGGGAGCAGAAGGCAUGUCAUAAGACAUGAGGAUCACCCAUGUAGAUAAGGUGGCA
apparent Kd [1]: 337 nM | apparent Kd [2]: 12.7 nM

UUUCGGAGCAGAGGAUAUUACAUGAGGAUCACCCAUGUAUGAACCAAUAGCUGGAAACAGCAAUGUAAGAAGGCUGCUCCGACA
apparent Kd [3]: 11.2 nM | apparent Kd [4]: 182 nM

CACGGAUAGUAGAAGGGUGACAUGAGGAUCACCCAUGUACACAUGCGUAUUAAAGUAUGUGAUACACAGGAUAUACUAUCCGUG
apparent Kd [1]: 76.3 nM | apparent Kd [2]: 321 nM

GCCAUCACAUGAGGAUAUGCUCGGGUUUCCCGAGCAGAAGGCAUGUCAUAAGACAUGAGGAUCACCCAUGUAGUUAAGAUGGCA
apparent Kd [1]: 399 nM | apparent Kd [2]: 14.5 nM

GUAGCUAUCGGAGGAUAUUCAUACCGGAAAAGGACAUGAGGAUCACCCAUGUGGCGAAAGCCUUGGGAGAAGGCCGAUAGCUAC
apparent Kd [1]: 94.2 nM | apparent Kd [2]: 6.77 nM

GUAUAGGACAGAGGAUAUACGUGCUAGAGAUACUAGCAAAAUUUCCUCACAUGAGGAUCACCCAUGUAGAAGGCUGUCCUAUCG
apparent Kd [3]: 17.1 nM | apparent Kd [4]: 498 nM

UAACCUCGCGUCAGGAUAUGCGAGGACUGUGACGUGCAGAAGGGACAUGAGGAUCACCCAUGUGAAAGAAUUAA
apparent Kd [3]: 25.2 nM | apparent Kd [4]: 25.4 nM

CGAACUAAGUAGAAGGCUGUCUUAAAAUAGGACAGAGGAUAUACAUGAGGAUCACCCAUGUACUCCUUUAAUAAGUUUGAAAUA
apparent Kd [3]: 5.84 nM | apparent Kd [4]: 6.48 nM

AGGCGGGUAGGAUAUAUUUUCGUCAACAUGAGGAUCACCCAUGUGUCCUGAAGUGAUAUCAUAGAAGGGCCCAGCU
apparent Kd [3]: 25.4 nM | apparent Kd [4]: 33.8 nM

GUUGCACAAAUUAACAUGAGGAUCACCCAUGUCAAAAGACAUGAGGAUAUGGAUCUGAAGAAGAUCCAGAAGGCAUAGUGCUAA
apparent Kd [1]: 370 nM | apparent Kd [2]: 23.7 nM

UUCAUUAACAUGAGGAUCACCCAUGUUGGCCAGUCUCACACCAGAAGGCACGUUGAGCACAUCAGUGAGGAUAUGGGUGACAUA
apparent Kd [1]: 331 nM | apparent Kd [2]: 91 nM

GAUGCUAUCCGAGGAUAUUCAUACCGGAAACGGACAUGAGGAUCACCCAUGUGGCGAAAGCCUUGGGAGAAGGCGGAUAGCAUC
apparent Kd [1]: 581 nM | apparent Kd [2]: 23.4 nM

GUUUUUCCUCAUGUACAUGAGGAACAUGAGGAUCACCCAUGUAGAAGGAAUUCUCUUAAAUUAAGUUAGGAUAUACAUAUAUUU
apparent Kd [3]: 464 nM | apparent Kd [4]: 285 nM

AAUGGGCAGCAGAAGGCAUGUCAAUGGACAUGAGGAUCACCCAUGUAGUAUAGCCGAAAGGCACAUGAGGAUAUGCUGCCCUAA
apparent Kd [1]: 47.2 nM | apparent Kd [2]: 6.74 nM

AUGCCGUGCAGAGCGCGACGGCGAACAUGAGGAUCACCCAUGUAGGAUAUACUACACAAAGUGUAGUAGAAGGACGUGCGGCAC
apparent Kd [3]: 20.9 nM | apparent Kd [4]: 30.8 nM

UUCAAUCACAUAGGAUAUAGAAUAAUAAUUUUUUACAUGAGGAUCACCCAUGUUUUAUUGGGUUUCUAGAAGGAUGAGUUAUUA
apparent Kd [1]: 524 nM | apparent Kd [2]: 300 nM

CCUAUGUGAGGAUAUGGUGUUGGCCACAGGGAAAAGGUCCUCCAGAAGGCACAUGAGGAUCACCCAUGUCGUGG
apparent Kd [3]: 116 nM | apparent Kd [4]: 127 nM

CCUCUGUCCGAGGAUAUGAGGUUAACGUGACCGUCAGAAGGCGGAACAUGAGGAUCACCCAUGUUUUGCGCAUG
apparent Kd [3]: 44.2 nM | apparent Kd [4]: 68 nM

GGGUACAUCGGAGGAUAUCAUGUAAAUACAUGAGGAUCACCCAUGUCGAUGGAGACAUCGGAUAUUGAGAAGGCCGAUGUACCG
apparent Kd [1]: 18.7 nM | apparent Kd [2]: 5.46 nM

UAAUUGUGAGGAUAUUCGUUUUACACGGAGACGUGUAGAACGGAGAAGGCACAUGAGGAUCACCCAUGUUCCUU
apparent Kd [3]: 18 nM | apparent Kd [4]: 100 nM

GGGUACAUCGGAGGAUAUCAUGUAAAUACAUGAGGAUCACCCAUGUCGAUGGAGACAUCGGAGAUUGAGAAGGCCGAUGUCCCG
apparent Kd [1]: 194 nM | apparent Kd [2]: 7.99 nM
